# L major viab – Leishmania major promastigote growth inhibition, primary screen; Leishmania major promastigotes, resazurin fluorescence viability; actives 9% (n = 200,000); inhibition, % at 10 µM; in the data active means inhibition above about 50%;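 further: promastigotes grown with compound for 44 hours at 28 °C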
# Dynein transport – inhibitors of GR-EGFP nuclear translocation, primary screen, dynein cargo transport inhibitor project, imaging, high-content, 3617.4 mouse cells. z-score, hits read low. test concentration mostly 20 µM; stimulated with dexamethasone, 1 µM; active compounds read low. actives 0.47% (n = 220,000). AID 1381, 2008;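 active means plate z-score of nuclear minus cytoplasmic receptor signal below a set negative limit, without overly bright fluorescence or cell loss, cut at about -3.5 in these data, passing the limit was not always enough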;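 further: z-score of nuclear minus cytoplasmic ring GR-EGFP intensity difference per well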
#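 Buffer or medium – tet-free medium with charcoal-stripped serum · Signal – automated 10x imaging of fixed Hoechst-stained cells · Also added – dexamethasone agonist, 1.0 µM final, for 30 min · Incubation – induction 48 h, compound 1 h, agonist 30 min · Read-out – GR-EGFP nuclear translocation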
# b-catenin transl – modulators of beta-catenin nuclear translocation, primary screen, imaging, HeLa cells, immunofluorescence, high-content | AID 1665, 2009 | nuclear translocation activity, % at 5 µM | actives 0.3% (n = 190,000);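 active means nuclear translocation activity above 50% at 5 µM, with a well cell count of 50 or more; inconclusive means wells under 50 cells across six images, flagged as toxic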;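 further: per-cell ratio of nuclear to cytoplasmic median beta-catenin stain intensity; plate controls were DMSO negative control for no effect and GSK-3 inhibitor IX positive control for full effect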
#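 Technique: fluorescence imaging of beta-catenin antibody stain plus DAPI / Material: human HeLa cell line / Incubation: compound treatment 24 h, 37°C, 5% CO2 / Read-out basis: % activation of per-cell nuclear versus cytoplasmic median beta-catenin signal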
# MT stabilizer – microtubule stabilizers in HeLa cells, primary screen, imaging, high-content imaging; HeLa tubulin immunostaining HCS, 24 h; share of cells brighter than vehicle mean+2SD; % tubulin-high responders, % at 10 µM; actives 0.83% (n = 200,000);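 active means plate Z-score above 3 for both tubulin-high and condensed-nucleus cell shares, with cell loss under 80%, at 10 µM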;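 further: anti alpha tubulin signal scored within the nucleus-defined area of each cell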
# CHOP inh – inhibitors of CHOP promoter induction, primary screen, cell-based, unfolded protein response, luciferase reporter; CHO-K1 CHOP-promoter luciferase, tunicamycin-induced, 15-18 h; inhibition, % at 10 µM; actives 3.8% (n = 220,000);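 active means compounds that reduced the stress-induced luciferase reporter signal by more than about 70% of percent inhibition, limit read from the data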;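 further: 0% = tunicamycin plus vehicle and 100% = wells without tunicamycin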
# Autophagy HCS – autophagy modulators in MEF cells, primary screen, imaging, high-content, MEF GFP-LC3; actives 0.98% (n = 190,000); MEF GFP-LC3 puncta imaging; test concentration mostly 10 µM; calls only at 10 µM (by protocol);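 active means percentage of spot-positive cells more than 3 SD above its plate mean, without a fluorescence outlier flag or 80% toxicity; inconclusive means no clear call, values can overlap the other calls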;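 further: spot-positive cell cutoff set from DMSO-treated cells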
# Starred values were filed as active, the others as inactive; i = inactive; ? = inconclusive; nt = not tested or not shown; + = active, no number. The list is not random: actives were taken first. Their share in the collection is about 12%.
SMILES,L major viab,Dynein transport,b-catenin transl,MT stabilizer,CHOP inh,Autophagy HCS
Cn1cccc1C(=O)OCC(=O)Nc1ccc2c(c1)OCO2,2,0.025,-1,4,-13,i
CCOC(=O)N1CCC(N2CC34C=CC(O3)C(C(=O)Nc3ccc(OCC)cc3)C4C2=O)CC1 (centres undefined),-7,-0.9,0,3,-1,nt
Cc1ccc(C(=O)NC(=O)OCCn2c(C)cnc2[N+](=O)[O-])cc1,5,3,0,5,3,i
CC(C)CC(=O)O/N=C1\C(=O)N(Cc2ccc(Cl)cc2)c2ccc([N+](=O)[O-])cc21,-5,-0.88,0,4,90*,i
COC(=O)c1c(C(=O)OC)c(-c2cccc(Cl)c2)n2c1CS(=O)C2 (centres undefined),-2,-0.99,-1,4,3,i
COc1cccc(NC(=O)N(Cc2ccco2)C(C)c2cccs2)c1 (centres undefined),61*,-0.39,nt,1,40,i
O=C(Cc1ccc(Br)cc1)NCCc1ccc(Cl)cc1Cl,-5,0.25,-4,5,19,i
CCC(C)NS(=O)(=O)c1ccc(S(=O)(=O)N2CC=C(c3ccc(F)cc3)CC2)cc1 (centres undefined),36,1.6,0,2,60,i
Cc1cccc(C)c1NC(=O)c1cccc(COc2cc(Cl)ccc2Cl)c1,5,0.099,2,1,-14,i
O=S(=O)(NC1=NCCC1)c1ccc(F)cc1F,-14,-0.044,-1,5,4,i
Cc1occc1-c1nnc(SCC(=O)Nc2ccccc2)n1CCc1ccccc1,66*,-1.1,nt,2,24,i
COCCN(C(=S)Nc1cc(C)cc(C)c1)C(C)c1ccco1 (centres undefined),11,-0.58,-2,2,5,i
O=C(/C=C/c1ccccc1)NC(NC(=S)Nc1ccc(Cl)cc1Cl)C(Cl)(Cl)Cl (centres undefined),59*,-0.82,-1,5,81*,i
C=C(C)Cn1cnc2c(oc3nc4c(cc32)CCCC4)c1=O,nt,0.045,-2,nt,2,nt
Cc1ccccc1NC(=O)CN1C(=S)NC(C)(C)CC1C (centres undefined),53*,0.42,0,2,-2,i
COc1ccc(NC(=O)c2cncc(Br)c2)cc1S(=O)(=O)N1CCCCC1,73*,0.13,-2,3,5,i
Cc1nc2c(C#N)c(-c3ccc(Cl)cc3)ccn2n1,5,0.25,2,6,2,i
CCc1ccc(-c2nc(CN3CCC(C(=O)NCc4ccccc4OC)CC3)c(C)o2)cc1,42,-0.5,-4,4,79*,i
CCOC(=O)N1CCN(CC(O)c2ccc3cc[nH]c3c2)CC1 (centres undefined),70*,0.21,nt,6,-13,i
c1ccc2c(c1)oc1c(N3CCN(Cc4ccc5c(c4)OCO5)CC3)ncnc12,94*,-1.7,nt,2,69,i
CSc1nc(SCC(=O)NC(c2ccccc2)c2ccccc2)c2c3c(sc2n1)CN(C)CC3,71*,0.23,-2,2,57,i
COc1ccc2cc(S(=O)(=O)NCCCN3CCOCC3)ccc2c1,89*,-0.11,nt,2,-1,i
CC(=O)n1cc(N(C(=O)CCl)c2ccc(Cl)cc2)c2ccccc21,nt,-3.4,0,nt,107*,nt
CCOC(=O)/C(C#N)=C/c1ccc(-c2ccsc2C(=O)OC)o1,0,-0.37,nt,3,74*,i
COc1ccccc1/C=C(/CC(=O)NCc1ccc2c(c1)OCO2)c1nc2ccccc2s1,93*,0.93,nt,2,-17,i
SMILES,L major viab,Dynein transport,b-catenin transl,MT stabilizer,CHOP inh,Autophagy HCS
COc1ccccc1CN(Cc1ccco1)S(=O)(=O)c1ccc(-n2cnnn2)c(OC)c1,73*,0.6,-1,3,55,i
CCOC(=O)N1CCC(NC(=O)CNS(=O)(=O)c2ccc(Br)s2)CC1,-5,-0.028,3,20*,22,i
Cc1cc(NC(c2ccc(Cl)cc2)c2ccc3cccnc3c2O)no1 (centres undefined),100*,0.84,nt,5,80*,+
CCN(CC)S(=O)(=O)c1ccc(NC(=O)Cn2c(=O)sc3ccccc32)cc1,30,0.82,-3,3,16,i
CN1/C(=C/C(=O)c2ccc(Cl)cc2)Sc2cc3c(cc21)OCO3,49,-0.58,4,3,-23,+
Cc1ccc(NC(=S)NCC2CCCO2)cc1C (centres undefined),-6,-0.64,-1,5,2,i
Cc1ccc(C)c(-n2c(-c3ccc(Br)cc3)csc2=NC(=O)c2ccccc2F)c1,nt,-0.61,-1,nt,16,nt
Nc1ccc2c(c1)nc(Cc1ccccc1)n2CCO,-1,-0.81,0,3,11,i
O=C1CC(c2ccc(F)cc2)CC2=C1C(c1ccc([N+](=O)[O-])o1)Nc1ccccc1N2 (centres undefined),nt,-0.046,-2,nt,-4,nt
O=C(Nc1ccc(Cl)cc1)Nc1nnc(SCc2ccc(Cl)cc2)s1,-4,-0.4,0,10,9,i
C=CCn1c(=O)/c(=C/c2ccc(O)cc2)s/c1=C(/C#N)c1nnc2n1CCCCC2,-2,-0.042,nt,5,37,i
CCC(C)c1ccc(NC(=S)NCCn2cc(Br)cn2)cc1 (centres undefined),8,-0.012,-5,2,72*,i
O=[N+]([O-])c1ccc(N2CCCCCC2)c(S(=O)(=O)N2CCCCC2)c1,38,-0.14,2,2,18,i
C#CCNC(=O)/C=C/c1ccc(OC)cc1,-2,0.99,-1,2,8,i
COCCNC(=O)CSc1nc2cc(OC)c(OC)cc2c(=O)n1CCc1ccc(S(N)(=O)=O)cc1,-3,1.4,0,4,-3,i
COc1ccc2nc(Sc3c([N+](=O)[O-])nc(C)n3Cc3ccccc3)[nH]c2c1,87*,-2.4,5,2,-61,i
Cc1cc(C(=O)COC(=O)C2=NNC(=O)CC2)c(C)n1-c1ccc(OC(F)F)cc1,-6,1.1,nt,3,12,i
Cc1cc(SCC(=O)c2cccs2)nc2c(C)cccc12,-3,1.7,-3,3,24,i
N#Cc1c(-c2ccc(Cl)cc2)ccnc1N1CCOCC1,-7,0.49,0,3,20,i
OCC1(Cc2cccc(Cl)c2)CCCN(Cc2cnn(-c3ccccc3)c2)C1 (centres undefined),85*,-0.12,0,2,24,i
Cc1ccc(OCCCCn2c(CO)nc3ccccc32)cc1,56*,-0.72,-1,2,30,i
COC(=O)c1cc2sccc2n1CC(=O)N1CCCc2ccccc21,23,-0.39,-2,7,17,i
